From PubChem
Hits are enriched below; roughly 2.3% of the tested compounds scored in any of these assays.
TRPC4 inh – inhibitors of mouse TRPC4 channel | Q9QUQ5 | HEK293 TRPC4beta/mu-opioid, DAMGO-evoked Fluo4 calcium flux; hits give low values | B-score at 10 µM | actives 0.39% (n = 300,000) | AID 2247;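 active = B-score over 3 SD under the library average, no early fluorescence shift, positive overall ratio signal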
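test system = HEK293 cells with stable TRPC4beta plus mu-opioid receptor expression | detection = Fluo4 Ca2+ flux fluorescence | read-out = integrated fluorescence ratio relative to baseline, converted to per-well B score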
TRPC6 inhibitor – blocks the mouse TRPC6 cation channel. Q61143. HEK293-TRPC6, membrane potential dye, ACh-evoked depolarization; hits give low values. B-score at 10 µM. actives 1.1% (n = 310,000);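 active = B-score under library mean minus 3 SD, initial fluorescence not abnormally high, positive integrated signal ratio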;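 note: B-score derived from integrated fluorescence ratio over the kinetic read; more negative B-score means stronger inhibition of depolarization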
TRPC6 act – activates the mouse TRPC6 cation channel; Q61143; HEK293-TRPC6 membrane potential dye fluorescence; hits give high values; B-score at 10 µM; actives 0.13% (n = 310,000);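 active = B-score of the integrated fluorescence ratio above library mean plus 3 SD, and starting fluorescence ratio within library mean plus 5 SD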;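 note: higher score means more depolarization so channel activation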
TRPC4 act – TRPC4 (mouse) channel activation; Q9QUQ5; HEK293 TRPC4beta/mu-opioid, Fluo4 calcium fluorescence; hits give high values; B-score at 10 µM; actives 0.49% (n = 310,000); AID 2237;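 active = B-score above 5 SD of library B-scores, and initial fluorescence ratio not above library mean plus 5 SD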;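 note: positive B-score marks a calcium rise read as TRPC4 activation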
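System – HEK293 cells stably co-expressing mouse TRPC4beta and mu-opioid receptor · Signal – Fluo4 calcium-sensitive dye fluorescence, kinetic, 1 Hz baseline · Benchmarks – buffer (low) and maximal DAMGO (high) · Read-out – B score of integrated fluorescence ratio per well · Incubation – dye loading 45 min room temperature, 110 s kinetic read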
TRPC4 potent – TRPC4 (mouse) allosteric potentiation. Q9QUQ5. HEK293 TRPC4beta/mu-opioid, DAMGO EC20, Fluo-4 Ca2+ flux; hits give high values. B-score at 10 µM. actives 0.42% (n = 310,000);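 active = B-score of calcium response area above 5 SD of library B-scores, with initial fluorescence ratio within 5 SD of library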
TRPC4 sel inh 2 – second check of whether TRPC6 inhibitors also affect mouse TRPC4. shares compounds with TRPC6 inhibitor. inhibition, % at 10 µM. actives 42% (n = 920). HEK293 TRPC4/MOR, membrane potential dye fluorescence; channel activated by saturating DAMGO dose;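 active = compounds whose fluorescence signal differed from control wells by over 3 SD, either direction, in both duplicate plates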
TRPC4 spec – tests whether TRPC6 inhibitors also affect mouse TRPC4 | shares compounds with TRPC6 inhibitor | HEK293 TRPC4/mu-opioid, membrane potential fluorescence | activity change, negative = inhibition, % at 10 µM | actives 61% (n = 920) | AID 2777;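 active = rise or fall in signal beyond 3 SD of buffer-only wells in both replicate plates, either sign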;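 note: integrated kinetic ratio of fluorescence range over baseline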
HEK293 MPD ctr 2-1 – second check of TRPC6 inhibitor effects in parental HEK293 cells | parental HEK293 membrane potential dye fluorescence; maximal acetylcholine challenge after compound addition | signal change vs control, % at 10 µM | actives 31% (n = 920) | shares compounds with TRPC6 inhibitor;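 active = membrane potential signal moving either way by over 3 SD of the maximum-effect control, in both duplicate plates, meaning non-specific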
HEK293 MPD ctr-1 – parental HEK293 nonspecific activity of TRPC6 inhibitors; actives 60% (n = 920); parental HEK293 membrane potential dye fluorescence; AID 2780; shares compounds with TRPC6 inhibitor; membrane potential signal change, % at 10 µM;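 active = membrane potential signal shifting up or down by more than 3 SD of buffer-only wells, on both duplicate plates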
HEK293 MPD ctr-2 – checks TRPC6 modulator effects in parental HEK293 cells; shares compounds with TRPC6 inhibitor; membrane potential dye fluorescence; membrane potential signal change, % at 10 µM; actives 51% (n = 2,400); AID 488924;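 active = membrane potential signal moves up or down beyond 5 SD from buffer-only wells, on both duplicate plates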
HEK293 MPD ctr 2-2 – parental HEK293 nonspecific activity of TRPC6 modulators, second screen; shares compounds with TRPC6 inhibitor; membrane potential dye fluorescence; after compound, maximal acetylcholine stimulation; inhibition, % at 10 µM; actives 14% (n = 2,400); AID 488926;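 active = membrane potential signal drops by more than 5 SD from the mean control signal, in both duplicate plates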
TRPC4/MOR mod – selectivity of TRPC6 modulators against mouse TRPC4; shares compounds with TRPC6 inhibitor; HEK293 TRPC4/mu-opioid, membrane potential fluorescence; percent change from control (negative = decrease, positive = increase), % at 10 µM; actives 69% (n = 2,400); AID 488927;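 active = membrane potential signal moved up or down beyond 5 SD of buffer control wells, in both duplicate plates, actives on both sides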
TRPC4 ctr inh 2 – second selectivity test of TRPC6 modulators against mouse TRPC4. shares compounds with TRPC6 inhibitor. HEK293 TRPC4/mu-opioid, membrane potential dye fluorescence; stimulated with maximal-effect DAMGO. inhibition, % at 10 µM. actives 55% (n = 2,400);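 active = drop in membrane potential signal beyond 5 SD of the control wells in both duplicate plates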;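 note: TRPC4 counter screen for TRPC6 hits run under conditions tuned for TRPC6 not TRPC4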
TRPC6 block conf – confirmation of mouse TRPC6 inhibitors | inhibition, % at 10 µM | HEK293-TRPC6, membrane potential dye, ACh-evoked depolarization | actives 43% (n = 3,300) | AID 488960 | shares compounds with TRPC6 inhibitor;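 active = fluorescence ratio falls more than 5 SD below the full-stimulation control mean, in both duplicate runs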;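 note: integrated fluorescence ratio of peak minus minimum over baseline after agonist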
TRPC6 act confirm – confirmation of mouse TRPC6 activators; shares compounds with TRPC6 inhibitor; HEK293-TRPC6 membrane potential dye fluorescence, FDSS; activation, % at 10 µM; actives 11% (n = 2,800); AID 488961;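 active = ratio signal rise beyond 5 SD above unstimulated control wells' mean, seen in both duplicate runs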
Hits are given with their value; - = inactive; . = no result given; + = active, no number.

SMILES	TRPC4 inh	TRPC6 inhibitor	TRPC6 act	TRPC4 act	TRPC4 potent	HEK293 MPD ctr-2	HEK293 MPD ctr 2-2	TRPC4/MOR mod	TRPC4 ctr inh 2	TRPC6 block conf	TRPC6 act confirm	others
N#Cc1cccc(NCC(=O)Nc2ccc3c(c2)OCCO3)c1	-	-	-	-	-	.	.	.	.	.	.
COc1ccc(C(CCNCc2ccc(N(C)C)cc2)C(C)C)cc1 (stereo not given)	-	-5.2	-	-	-	237%	-	44%	56%	46%	.
Cc1c(NC(=S)N/C(=N/S(=O)(=O)c2ccc(Cl)cc2)c2ccccc2)c(=O)n(-c2ccccc2)n1C	-	-	-	-	-	.	.	.	.	.	.
Cc1cc(-n2cccn2)ccc1CN1CCN(C2CCCC2)C(CCO)C1 (stereo not given)	-	-9.67	-	-	-	.	.	.	.	62.5%	.	TRPC4 sel inh 2=-;TRPC4 spec=8.4%;HEK293 MPD ctr 2-1=19.5%;HEK293 MPD ctr-1=9.2%
O=[N+]([O-])c1nn(-c2ccc3c(c2)OCCO3)n(O)c1=NC1CCN(Cc2ccccc2)CC1	-	-8.6	-	-	-	.	.	.	.	-	-	TRPC4 sel inh 2=-;TRPC4 spec=-;HEK293 MPD ctr 2-1=-;HEK293 MPD ctr-1=-
CC(Oc1ccc2c3c(c(=O)oc2c1)CCC3)C(=O)NCc1ccccn1 (stereo not given)	-	-	-	-	-	.	.	.	.	.	.
COc1ccccc1OCC(=O)OCC(=O)Nc1sccc1C(N)=O	-	-5.4	-	-	-	-	-	-	-	-	-
COc1ccc(-c2coc3cc(OC)cc(O)c3c2=O)cc1	-	-8.6	-	-	-	-	-	-	-	-	-
Cc1oc(-c2ccc(Cl)cc2)nc1CN1CCCC(C(=O)NC2CC2)C1 (stereo not given)	-	-	-	-	-	.	.	.	.	.	.
Cc1cc(-c2ccc(Cl)cc2Cl)c(C#N)c(=O)[nH]1	-	-	-	-	-	.	.	.	.	.	.
O=C(NCCCN1CCOCC1)C1COc2ccccc2O1 (stereo not given)	-	-	-	-	-	.	.	.	.	.	.
CCOC(=O)C1(CCOc2ccccc2)CCN(Cc2cccc(OC)c2)CC1	-	-	-	-	-	.	.	.	.	.	.
Cc1cc(C)cc(-n2c(C)cc(/C=N/NC(=O)CSc3ncccn3)c2C)c1	-	-9.89	-	-	-	.	.	.	.	-	-	TRPC4 sel inh 2=-;TRPC4 spec=-;HEK293 MPD ctr 2-1=-;HEK293 MPD ctr-1=-
O=C1OCCC1Sc1nnc(-c2cccnc2)n1-c1ccccc1F (stereo not given)	-	-7.5	-	-	-	.	.	.	.	-	-	TRPC4 sel inh 2=-;TRPC4 spec=-;HEK293 MPD ctr 2-1=-;HEK293 MPD ctr-1=-
COc1ccc(N2CCN(CC(=O)Nc3ccc(C)c(C)c3)CC2)cc1	-	-	-	-	-	.	.	.	.	.	.
COc1ccc(C(=O)OCC(=O)NCc2ccccc2)c(OC)c1OC	-	-	-	-	-	.	.	.	.	.	.
O=[N+]([O-])c1cccc(CNC2CCCCCC2)c1	-	-	-	-	-	.	.	.	.	.	.
CCN(CC)CCN(C(=O)Cn1nnc(-c2ccc(C)o2)n1)C(C(=O)NC(C)(C)C)c1cccs1 (stereo not given)	-	-	18	-	-	488%	-	112%	32%	-	242%
CCOc1cc(/C=C2\SC(=Nc3ccc(CC)cc3)NC2=O)ccc1OCC(=O)O	-	-	-	-	-	.	.	.	.	.	.
Nc1ccc(/C=C/C(=O)c2cccs2)cc1	-	-	81	92	-	+	+	291%	76%	.	543%
CN(C)c1nc(Cl)nc(N(C#N)CCOc2ccccc2)n1	-	-	-	-	-	.	.	.	.	.	.
Cc1ccc(C(=O)NNC2=Nc3cccc4cccc2c34)cc1	-	-5.3	-	-	-	-	-	-	-	-	-
Cc1nc(N2CCN(C)CC2)c2sc(=S)n(C)c2n1	-	-5.2	-	-	-	-158%	-	-25%	-	-	-
Cc1ccc(S(=O)(=O)NNc2nc3ccccc3nc2C(F)(F)F)cc1	-	-7	-	-	-	.	.	.	.	-	-	TRPC4 sel inh 2=-;TRPC4 spec=-;HEK293 MPD ctr 2-1=-;HEK293 MPD ctr-1=-
CN1CCN(c2ccc(NC(=O)c3ccc(Oc4ccccc4)cc3)cc2)CC1	-	-6.19	-	-	-	-	-	-	58.5%	47.5%	-
SMILES	TRPC4 inh	TRPC6 inhibitor	TRPC6 act	TRPC4 act	TRPC4 potent	HEK293 MPD ctr-2	HEK293 MPD ctr 2-2	TRPC4/MOR mod	TRPC4 ctr inh 2	TRPC6 block conf	TRPC6 act confirm	others
CC(=O)c1ccc(OC(C)C)c(Cc2c(O)nc(N)[nH]c2=O)c1	-	-	-	-	-	.	.	.	.	.	.
Cc1c(F)cccc1NS(=O)(=O)c1ccc2c(c1)c(C)cc(=O)n2C	-	-6.85	-	-	-	.	.	.	.	-	-	TRPC4 sel inh 2=-;TRPC4 spec=-;HEK293 MPD ctr 2-1=-;HEK293 MPD ctr-1=-
CN(C)CCCN(C(=O)c1ccc(C(=O)c2ccccc2)cc1)c1nc2cc3c(cc2s1)OCO3	-	-	-	-	-	.	.	.	.	.	.
COc1ccccc1Nc1nc2ccccc2[nH]1	-	-	-	-	-	.	.	.	.	.	.
Cc1cc(NC(=O)CCC(=O)N(C2CC2)C2(C(=O)NC3CCCC3)CCC(C)CC2)no1 (stereo not given)	-	-5.1	-	-	-	-	-	18%	-	-	.
CCOc1ccc(-c2c(C(=O)N/N=C/c3c[nH]c4ccccc34)nnn2-c2nonc2N)cc1	-	-	-	-	-	.	.	.	.	.	.
COc1cc(CN2CCN(S(=O)(=O)c3ccccc3)CC2)cc(OC)c1OC	-	-	-	-	-	.	.	.	.	.	.
CCN(CC)CCC/C(=N\O)C(O)(c1ccccc1)c1ccccc1	-	-9.4	-	-	-	.	.	.	.	88%	-	TRPC4 sel inh 2=-;TRPC4 spec=0.0%;HEK293 MPD ctr 2-1=-37%;HEK293 MPD ctr-1=-
C=CCN(C(=O)c1csnn1)C(C(=O)NC1CCCC1)c1ccc(OC)cc1 (stereo not given)	-	-	-	-	-	.	.	.	.	.	.
